Experimental data: ChEMBL document CHEMBL3044709, “Antimicrobial furostanol saponins from the seeds of Capsicum annuum L. var. acuminatum” (2002)
In brackets after ≈: the same amount, converted by molar mass.

How the values were obtained:
Assay type in all cases: functional
Micrococcus luteus = assay: Antimicrobial activity against Micrococcus luteus DSM 348 after 48 hr by agar dilution method; conditions: DSM 348, 48 h
Method in brief: (§1)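 Agar dilution on standard plate count agar: 0.5 mL of a 2-fold serial dilution of sample mixed into 9.5 mL medium, poured into Petri dishes, organism streaked on the surface. Incubated at 28 °C (36 and 48 h). MIC is the lowest tested concentration with no visible growth.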

Saccharomyces cerevisiae [1] = assay: Antimicrobial activity against Saccharomyces cerevisiae Diproval 404 after 48 hr by agar dilution method; conditions: Diproval 404, 48 h
Method in brief: (§2)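 Yeast peptone dextrose agar plates, each holding a 2-fold serial dilution of sample (0.5 mL into 9.5 mL medium). Yeast streaked onto the plates and incubated at 28 °C, read at 36 and 48 h. MIC is the lowest concentration tested showing no growth.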

[2] = tested on: Lactiplantibacillus plantarum; assay: Antimicrobial activity against Lactobacillus plantarum DSM 20174 after 48 hr by agar dilution method; conditions: DSM 20174, 48 h; method in brief: as §1
Saccharomycodes ludwigii = assay: Antimicrobial activity against Saccharomycodes ludwigii Diproval 120 after 48 hr by agar dilution method; conditions: Diproval 120, 48 h; method in brief: as §2
Lacticaseibacillus casei = assay: Antimicrobial activity against Lactobacillus casei DSM 20011 after 48 hr by agar dilution method; conditions: DSM 20011, 48 h; method in brief: as §1
Hanseniaspora osmophila = assay: Antimicrobial activity against Hanseniaspora osmophila CBS 313 after 48 hr by agar dilution method; conditions: CBS 313, 48 h; method in brief: as §2
Bacillus subtilis = assay: Antimicrobial activity against Bacillus subtilis DSM 345 after 48 hr by agar dilution method; conditions: DSM 345, 48 h; method in brief: as §1
Saccharomyces cerevisiae [3] = assay: Antimicrobial activity against Saccharomyces cerevisiae Diproval 7070 after 48 hr by agar dilution method; conditions: Diproval 7070, 48 h; method in brief: as §2
Hanseniaspora uvarum [4] = assay: Antimicrobial activity against Hanseniaspora uvarum AP23 after 48 hr by agar dilution method; conditions: Distaam AP23, 48 h; method in brief: as §2
Setophoma terrestris = assay: Antimicrobial activity against Setophoma terrestris ATCC 11321 after 48 hr by agar dilution method; conditions: ATCC 11321, 48 h
Method in brief: (§3)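 Fungi tested by agar dilution in malt agar. Serial 2-fold sample dilutions (0.5 mL) were mixed with 9.5 mL medium and plated, then streaked with the organism. Incubation at 28 °C for 36 and 48 h. MIC is the lowest tested concentration without growth.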

Saccharomyces cerevisiae [5] = assay: Antimicrobial activity against Saccharomyces cerevisiae Diproval 6073 after 48 hr by agar dilution method; conditions: Diproval 6073, 48 h; method in brief: as §2
Trichoderma viride = assay: Antimicrobial activity against Hypocrea rufa ATCC 28020 after 48 hr by agar dilution method; conditions: ATCC 28020, 48 h; method in brief: as §3
Stutzerimonas stutzeri = assay: Antimicrobial activity against Pseudomonas stutzeri ATCC 962 after 48 hr by agar dilution method; conditions: ATCC 962, 48 h; method in brief: as §1
[6] = tested on: Hanseniaspora guilliermondii; assay: Antimicrobial activity against Hanseniaspora guilliermondii CBS 465 after 48 hr by agar dilution method; conditions: CBS 465, 48 h; method in brief: as §2
Saccharomyces cerevisiae [7] = assay: Antimicrobial activity against Saccharomyces cerevisiae Diproval 9109 after 48 hr by agar dilution method; conditions: Diproval 9109, 48 h; method in brief: as §2
[8] = tested on: Lacticaseibacillus rhamnosus; assay: Antimicrobial activity against Lactobacillus rhamnosus DSM 20021 after 48 hr by agar dilution method; conditions: DSM 20021, 48 h; method in brief: as §1
Candida albicans = assay: Antimicrobial activity against Candida albicans CBS 562 after 48 hr by agar dilution method; conditions: CBS 562, 48 h; method in brief: as §2
Bacillus licheniformis = assay: Antimicrobial activity against Bacillus licheniformis DSM 13=ATCC 14580 after 48 hr by agar dilution method; conditions: DSM 13 = ATCC 14580, 48 h; method in brief: as §1
[9] = tested on: Staphylococcus epidermidis; assay: Antimicrobial activity against Staphylococcus epidermidis DSM 1798 after 48 hr by agar dilution method; conditions: DSM 1798, 48 h; method in brief: as §1
Escherichia coli [10] = assay: Antimicrobial activity against Escherichia coli DSM 682 after 48 hr by agar dilution method; conditions: DSM 682, 48 h; method in brief: as §1
Enterococcus faecalis = assay: Antimicrobial activity against Enterococcus faecalis DSM 2570 after 48 hr by agar dilution method; conditions: DSM 2570, 48 h; method in brief: as §1
Aspergillus niger = assay: Antimicrobial activity against Aspergillus niger ATCC 1040 after 48 hr by agar dilution method; conditions: ATCC 1040, 48 h; method in brief: as §3
Aspergillus fumigatus = assay: Antimicrobial activity against Aspergillus fumigatus ATCC 1028 after 48 hr by agar dilution method; conditions: ATCC 1028, 48 h; method in brief: as §3
Staphylococcus aureus = assay: Antimicrobial activity against Staphylococcus aureus subsp. aureus DSM 346 after 48 hr by agar dilution method; conditions: DSM 346, 48 h; method in brief: as §1
Saccharomyces cerevisiae [11] = assay: Antimicrobial activity against Saccharomyces cerevisiae Diproval 2439 after 48 hr by agar dilution method; conditions: Diproval 2439, 48 h; method in brief: as §2
Aspergillus flavus = assay: Antimicrobial activity against Aspergillus flavus ATCC 11655 after 48 hr by agar dilution method; conditions: ATCC 11655, 48 h; method in brief: as §3
Hanseniaspora uvarum [12] = assay: Antimicrobial activity against Hanseniaspora uvarum CBS 314 after 48 hr by agar dilution method; conditions: CBS 314, 48 h; method in brief: as §2
Penicillium expansum = assay: Antimicrobial activity against Penicillium expansum ATCC 7861 after 48 hr by agar dilution method; conditions: ATCC 7861, 48 h; method in brief: as §3
Escherichia coli [13] = assay: Antimicrobial activity against Escherichia coli ATCC 35346 after 48 hr by agar dilution method; conditions: ATCC 35346, 48 h; method in brief: as §1
Rhizopus arrhizus = assay: Antimicrobial activity against Rhizopus oryzae ATCC 56536 after 48 hr by agar dilution method; conditions: ATCC 56536, 48 h; method in brief: as §3
Saccharomyces cerevisiae [14] = assay: Antimicrobial activity against Saccharomyces cerevisiae Diproval 8167 after 48 hr by agar dilution method; conditions: Diproval 8167, 48 h; method in brief: as §2
Hanseniaspora vineae = assay: Antimicrobial activity against Hanseniaspora vineae CBS 2171 after 48 hr by agar dilution method; conditions: CBS 2171, 48 h; method in brief: as §2
[15] = tested on: Schizosaccharomyces pombe; assay: Antimicrobial activity against Schizosaccharomyces pombe Diproval 106 after 48 hr by agar dilution method; conditions: Diproval 106, 48 h; method in brief: as §2
[16] = tested on: Limosilactobacillus fermentum; assay: Antimicrobial activity against Lactobacillus fermentum DSM 20052 after 48 hr by agar dilution method; conditions: DSM 20052, 48 h; method in brief: as §1
Pseudomonas aeruginosa = assay: Antimicrobial activity against Pseudomonas aeruginosa DSM 1117 after 48 hr by agar dilution method; conditions: DSM 1117, 48 h; method in brief: as §1
Bacillus cereus = assay: Antimicrobial activity against Bacillus cereus DSM 345 after 48 hr by agar dilution method; conditions: DSM 345, 48 h; method in brief: as §1

- MIC (Micrococcus luteus): > 1000 µg/mL
- MIC (Saccharomyces cerevisiae [1]): 25 µg/mL (≈ 17.6 µM)
- MIC (Saccharomycodes ludwigii): 12.5 µg/mL (≈ 8.79 µM)
- MIC (Lacticaseibacillus casei): 1000 µg/mL (≈ 703 µM)
- MIC (Hanseniaspora osmophila): 25 µg/mL (≈ 17.6 µM)
- MIC (Bacillus subtilis): > 1000 µg/mL
- MIC (Saccharomyces cerevisiae [3]): 25 µg/mL (≈ 17.6 µM)
- MIC (Hanseniaspora uvarum [4]): 12.5 µg/mL (≈ 8.79 µM)
- MIC (Setophoma terrestris): 250 µg/mL (≈ 176 µM)
- MIC (Saccharomyces cerevisiae [5]): 25 µg/mL (≈ 17.6 µM)
- MIC (Trichoderma viride): 250 µg/mL (≈ 176 µM)
- MIC (Stutzerimonas stutzeri): > 1000 µg/mL
- MIC [6]: 12.5 µg/mL (≈ 8.79 µM)
- MIC (Saccharomyces cerevisiae [7]): 25 µg/mL (≈ 17.6 µM)
- MIC [8]: 1000 µg/mL (≈ 703 µM)
- MIC (Candida albicans): 25 µg/mL (≈ 17.6 µM)
- MIC (Bacillus licheniformis): > 1000 µg/mL
- MIC [9]: > 1000 µg/mL
- MIC (Escherichia coli [10]): 1000 µg/mL (≈ 703 µM)
- MIC (Enterococcus faecalis): > 1000 µg/mL
- MIC (Aspergillus niger): > 1000 µg/mL
- MIC (Aspergillus fumigatus): > 1000 µg/mL
- MIC (Staphylococcus aureus): > 1000 µg/mL
- MIC (Saccharomyces cerevisiae [11]): 25 µg/mL (≈ 17.6 µM)
- MIC (Aspergillus flavus): > 1000 µg/mL
- MIC (Hanseniaspora uvarum [12]): 12.5 µg/mL (≈ 8.79 µM)
- MIC (Penicillium expansum): 500 µg/mL (≈ 352 µM)
- MIC (Escherichia coli [13]): 1000 µg/mL (≈ 703 µM)
- MIC (Rhizopus arrhizus): 125 µg/mL (≈ 87.9 µM)
- MIC (Saccharomyces cerevisiae [14]): 25 µg/mL (≈ 17.6 µM)
- MIC (Hanseniaspora vineae): 12.5 µg/mL (≈ 8.79 µM)
- MIC [15]: 25 µg/mL (≈ 17.6 µM)
- MIC [16]: 1000 µg/mL (≈ 703 µM)
- MIC (Pseudomonas aeruginosa): > 1000 µg/mL
- MIC (Bacillus cereus): 1000 µg/mL (≈ 703 µM)
SMILES: COC1(CC[C@@H](C)CO[C@@H]2O[C@H](CO)[C@@H](O)[C@H](O)[C@H]2O)O[C@H]2C[C@H]3[C@@H]4CC[C@H]5C[C@@H](O[C@@H]6O[C@H](CO)[C@H](O[C@@H]7O[C@H](CO)[C@@H](O)[C@H](O[C@@H]8O[C@H](CO)[C@@H](O)[C@H](O)[C@H]8O)[C@H]7O[C@@H]7O[C@H](CO)[C@@H](O)[C@H](O[C@@H]8O[C@H](CO)[C@@H](O)[C@H](O)[C@H]8O)[C@H]7O)[C@H](O)[C@H]6O)CC[C@]5(C)[C@H]4CC[C@]3(C)[C@H]2[C@@H]1C (stereo partly specified) [22-O-METHYLCAPSICOSIDE G]
- MIC [2]: 1000 µg/mL (≈ 703 µM)
